The text below walks through data of ChEMBL document CHEMBL1128192, “Differences in backbone structure between angiotensin II agonists and type I antagonists” (J Med Chem, 1995).

Where a SMILES comes first, the peptide text is derived from it. [ ]: non-standard residue; d: D form. Nva(5-OH) = N[C@@H](CCCO)C(=O)O; Aib = CC(C)(N)C(=O)O; Sar = CNCC(=O)O

The target of assay [1] is T1, Angiotensin II receptor (AT-1) type-1 (Rattus norvegicus, UniProt P29089+P25095).
T1 sequence (P29089 whole entry): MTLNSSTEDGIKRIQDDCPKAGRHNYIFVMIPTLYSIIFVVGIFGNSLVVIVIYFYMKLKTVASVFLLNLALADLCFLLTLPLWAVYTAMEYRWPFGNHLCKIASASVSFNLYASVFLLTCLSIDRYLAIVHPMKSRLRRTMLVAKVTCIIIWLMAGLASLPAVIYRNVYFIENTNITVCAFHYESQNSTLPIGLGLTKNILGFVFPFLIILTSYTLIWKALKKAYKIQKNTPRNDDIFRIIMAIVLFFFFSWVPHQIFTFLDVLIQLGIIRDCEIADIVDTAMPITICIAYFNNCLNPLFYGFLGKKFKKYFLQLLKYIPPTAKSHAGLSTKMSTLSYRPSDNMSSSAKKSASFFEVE
T1 sequence (P25095 whole entry): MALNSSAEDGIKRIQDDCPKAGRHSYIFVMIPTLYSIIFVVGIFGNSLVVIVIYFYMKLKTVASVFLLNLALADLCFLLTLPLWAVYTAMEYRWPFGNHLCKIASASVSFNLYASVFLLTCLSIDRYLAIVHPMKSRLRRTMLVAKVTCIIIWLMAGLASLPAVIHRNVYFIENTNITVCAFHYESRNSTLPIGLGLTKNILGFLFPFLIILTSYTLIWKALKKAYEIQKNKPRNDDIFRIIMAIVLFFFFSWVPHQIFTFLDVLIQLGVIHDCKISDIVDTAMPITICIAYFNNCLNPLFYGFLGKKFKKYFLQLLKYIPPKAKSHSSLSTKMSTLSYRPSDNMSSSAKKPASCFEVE
In words: Antagonist activity against Angiotensin II receptor type 1 as pA2. In kind it is functional. Summed up:
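Isolated uterus from diethylstilbestrol-primed (25 μg im, 24 h) female virgin Sprague–Dawley rats, in DeJalons solution. An ANGII noncumulative dose-response curve was first set up in each tissue. Antagonist was added 2 min before ANGII, with EC50 reproducibility checked before and after. pA2 is the −log antagonist concentration that cuts the ED50 ANGII response to that of an ED50/2 dose, as the mean of ≥3 tissues.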

For assay [2], the target named is Angiotensin II receptor (Rattus norvegicus) (UniProt P29089+P25095+P35351). Nature of the assay: Agonist activity at Angiotensin II receptor. The assay is classed as functional. The method, boiled down: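 Uteri from female virgin Sprague–Dawley rats (150–200 g) given 25 μg diethylstilbestrol im 24 h before sacrifice. Horns were cleaned and bathed in DeJalons solution. Contractions were recorded with noncumulative dosing, with washout at peak response and 10 min rest between challenges. Activity is relative to human ANGII as standard, as the mean of at least three tissues.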
Chain of Angiotensin II receptor (Rattus norvegicus) (P35351 whole entry, looked up, one chain of several): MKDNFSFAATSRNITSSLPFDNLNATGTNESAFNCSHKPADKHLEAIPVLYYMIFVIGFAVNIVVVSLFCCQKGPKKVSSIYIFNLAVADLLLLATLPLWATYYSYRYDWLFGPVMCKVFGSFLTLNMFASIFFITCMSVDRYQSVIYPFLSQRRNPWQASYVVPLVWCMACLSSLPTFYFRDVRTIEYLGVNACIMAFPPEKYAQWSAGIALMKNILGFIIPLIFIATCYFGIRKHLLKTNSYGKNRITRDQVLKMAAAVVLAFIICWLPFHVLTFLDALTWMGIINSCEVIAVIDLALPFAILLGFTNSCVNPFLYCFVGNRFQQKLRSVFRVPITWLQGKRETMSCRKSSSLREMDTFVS

As usually defined, the pA2 is a measure of antagonist potency on a negative log scale. As to `CC[C@H](C)[C@H](NC(=O)[C@H](Cc1ccc(O)cc1)NC(=O)[C@@H](NC(=O)[C@H](CCCN=C(N)N)NC(=O)[C@@H](N)CC(=O)O)C(C)C)C(=O)N[C@@H](Cc1c[nH]cn1)C(=O)N1CCC[C@H]1C(=O)N[C@@H](CCOC)C(=O)O`, the pA2 in assay [1] stood at 7.5. The compound further showed an Agonist activity in assay [2] of less than 0.1%.

In the case of `CC[C@H](C)[C@H](NC(=O)[C@H](Cc1ccc(O)cc1)NC(=O)[C@@H](NC(=O)[C@@H](N)CCCN=C(N)N)C(C)C)C(=O)N[C@@H](Cc1c[nH]cn1)C(=O)N1CCC[C@H]1C(=O)N[C@@H](CCOC)C(=O)O`, the pA2 in assay [1] is less than 6. In addition, the Agonist activity in assay [2] is less than 0.1%. In the case of `CC[C@H](C)[C@H](NC(=O)[C@H](CCCO)NC(=O)[C@@H](NC(=O)[C@H](CCCN=C(N)N)NC(=O)C(C)(C)N)C(C)C)C(=O)N[C@@H](Cc1c[nH]cn1)C(=O)N1CCC[C@H]1C(=O)N[C@@H](Cc1ccccc1)C(=O)O` (H-[Aib]RV[Nva(5-OH)]IHPF-OH), in assay [1], the pA2 is reported as less than 6. The same measure, in the same setting: as for `CC[C@H](C)[C@H](NC(=O)[C@@H]1CCCN1C(=O)[C@H](Cc1c[nH]cn1)NC(=O)[C@@H](NC(=O)[C@H](CCCO)NC(=O)[C@@H](NC(=O)[C@H](CCCN=C(N)N)NC(=O)C(C)(C)N)C(C)C)[C@@H](C)CC)C(=O)O` (H-[Aib]RV[Nva(5-OH)]IHPI-OH), the figure is 6.2. Still for that read-out and setting: as for `CC[C@H](C)[C@H](NC(=O)[C@H](CCCO)NC(=O)[C@@H](NC(=O)[C@H](CCCN=C(N)N)NC(=O)CNC)C(C)C)C(=O)N[C@@H](Cc1c[nH]cn1)C(=O)N1CCC[C@H]1C(=O)N[C@@H](Cc1ccccc1)C(=O)O` (H-[Sar]RV[Nva(5-OH)]IHPF-OH), the figure is less than 6; as for `CC[C@H](C)[C@H](NC(=O)[C@@H]1CCCN1C(=O)[C@H](Cc1c[nH]cn1)NC(=O)[C@@H](NC(=O)[C@H](CCCO)NC(=O)[C@@H](NC(=O)[C@H](CCCN=C(N)N)NC(=O)CNC)C(C)C)[C@@H](C)CC)C(=O)O` (H-[Sar]RV[Nva(5-OH)]IHPI-OH), less than 5; as for `CC[C@H](C)[C@H](NC(=O)C(Cc1ccc(C(=O)O)cc1)NC(=O)[C@@H](NC(=O)[C@H](CCCN=C(N)N)NC(=O)CNC)C(C)C)C(=O)N[C@@H](Cc1c[nH]cn1)C(=O)N1CCC[C@H]1C(=O)N[C@@H](Cc1ccccc1)C(=O)O` (mixture of isomers), less than 5. Same read-out and setting: the result for `CC[C@H](C)[C@H](NC(=O)C(Cc1ccc(C(F)(F)F)cc1)NC(=O)[C@@H](NC(=O)[C@H](CCCN=C(N)N)NC(=O)CNC)C(C)C)C(=O)N[C@@H](Cc1c[nH]cn1)C(=O)N1CCC[C@H]1C(=O)N[C@@H](Cc1ccccc1)C(=O)O` (mixture of isomers) reads less than 5. With `CC[C@H](C)[C@H](NC(=O)[C@H](Cc1ccc(O)cc1)NC(=O)[C@@H](NC(=O)[C@H](CCCN=C(N)N)NC(=O)CNC)C(C)C)C(=O)N[C@@H](Cc1c[nH]cn1)C(=O)N1CCC[C@H]1C(=O)N[C@@H](CCOC)C(=O)O` (stereo in doubt; form 1), the pA2 in assay [1] is 7.6. For the same compound, the Agonist activity in assay [2] is less than 0.1%.
